RAD52 anneal inh: RAD52 (human) annealing inhibition. P43351. recombinant RAD52 DNA annealing, FRET fluorescence. inhibition, % at 18.7 µM. 0.46% of 360,000 active;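 active = every replicate showing at least 50% inhibition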
Target sequence (P43351 whole entry, looked up): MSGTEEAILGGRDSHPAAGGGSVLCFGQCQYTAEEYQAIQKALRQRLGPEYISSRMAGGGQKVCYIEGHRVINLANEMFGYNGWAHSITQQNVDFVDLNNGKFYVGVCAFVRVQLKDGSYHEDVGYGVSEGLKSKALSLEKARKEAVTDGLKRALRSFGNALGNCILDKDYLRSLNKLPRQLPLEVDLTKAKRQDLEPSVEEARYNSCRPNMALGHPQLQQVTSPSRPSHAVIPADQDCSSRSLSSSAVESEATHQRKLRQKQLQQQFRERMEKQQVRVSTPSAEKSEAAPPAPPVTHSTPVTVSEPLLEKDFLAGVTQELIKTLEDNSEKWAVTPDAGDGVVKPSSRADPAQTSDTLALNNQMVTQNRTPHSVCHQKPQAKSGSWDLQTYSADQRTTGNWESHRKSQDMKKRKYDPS
PAX8 reporter: lowers PAX8-driven luciferase in RMG-I cells | RMG-I TPO-luciferase reporter, SteadyGlo, 24 h | 1.2% of 360,000 active | inhibition, % at 12.6 µM;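 active = mean replicate inhibition at least 60% with every replicate also reaching 60%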;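 also: luciferase light reporting Pax8 driven TPO promoter activity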
RAD54 inh: inhibitors of human RAD54 branch migration | Q92698 | RAD54 Holliday junction branch migration, FAM/BHQ fluorescence | inhibition, % at 10.4 µM | 0.14% of 360,000 active | AID 602329;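 active = mean normalized replicate activity at least 40 and at least half of replicates scoring 40 or more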;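 also: inhibitors cause a drop in the FAM fluorescence signal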
FN deposition inh: fibronectin deposition inhibition. AH1F fibroblasts, Alexa488-fibronectin deposition fluorescence, overnight. inhibition, % at 12.6 µM. 0.086% of 350,000 active. AID 743247;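 active = mean inhibition across replicates of 30% or more, regardless of how many single replicates reach that level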
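Schedule: 1 h cell adhesion before compound, then overnight fibronectin incubation; test system: AH1F fibroblast monolayer depositing Alexa488-labelled fibronectin into matrix; quantity: 10000 AH1F cells per well; probe or stimulus: fluorescent fibronectin at 24 nM final; signal: fluorescence, ex 485 nm, em 525 nm; evaluation: percent inhibition as loss of matrix-bound fibronectin fluorescence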
Of the large screens only hits and unclear results are named; the others gave an inactive call; ! = a repeat was not active. A selection: hits, their analogues and other compounds. The true share with any hit is near 1.3%.

CCCC[C@@H](CNC)NC[C@H](NCCCCC1CCCCC1)C(C)C	none
COc1cc(NC(=O)c2nccnc2N)cc(C(=O)Nc2cccc(C(F)(F)F)c2)c1	PAX8 reporter 76
O=C(Nc1ccc(C(F)(F)F)cc1)Nc1ccc2c(c1)[C@H]1C[C@@H](CC(=O)N3CCc4ccccc4C3)O[C@@H](CO)[C@H]1O2	PAX8 reporter 97
COc1ccc(OCc2cccc(C(=O)Nn3cc([N+](=O)[O-])cn3)c2)cc1	PAX8 reporter 93
COc1ccc(N2C(=O)CC(Sc3nnnn3-c3ccc(F)cc3)C2=O)cc1 (centres undefined)	PAX8 reporter 95
COCCCNc1nc2cc(OC)c(OC)cc2c2nc(-c3ccccc3)nn12	none
Cc1cccc(NC(=O)Cn2c(O)c(N=NC(=O)c3ccccc3O)c3ccccc32)c1	none
O=C(N/N=C/c1ccncc1)c1ccccn1	none
COc1cc(/C=C/C(O)=C/C(=O)/C=C/c2ccc(O)cc2)ccc1O	PAX8 reporter 62.9
COc1ccc(CN(C)S(=O)(=O)c2nnc(NC(=O)c3ccccc3)s2)cc1OC	none
O=[N+]([O-])c1ccc(NC(c2ccccc2)c2ccc3cccnc3c2O)cc1 (centres undefined)	PAX8 reporter 83.4
C[C@@H]1CN([C@H](C)CO)C(=O)c2cc(NC(=O)Nc3ccc(C(F)(F)F)cc3)ccc2O[C@@H](C)CCCCO[C@H]1CN(C)C(=O)NC1CCCCC1	PAX8 reporter 96.4 (no result: FN deposition inh)
O=C(Nc1ccc(F)cc1F)C1CCN(c2ncnc3c2sc2cccc(F)c23)CC1	none
Cc1noc(C)c1S(=O)(=O)N(C)C[C@@H]1OCCCC[C@H](C)Oc2ccc(NS(=O)(=O)c3ccc(Cl)cc3)cc2C(=O)N([C@H](C)CO)C[C@@H]1C	PAX8 reporter 87 (no result: FN deposition inh)
C[C@@H]1CN([C@H](C)CO)C(=O)Cc2cc(NS(=O)(=O)c3cn(C)cn3)ccc2O[C@@H]1CN(C)CC1CCCCC1	none (no result: FN deposition inh)
COc1cccc(-c2nn(C)c3sc(C(=O)NCCCN(C)Cc4ccccc4)cc23)c1	none
COC(=O)c1sc(N)c(C(=O)OC)c1Cn1ncc(Cl)c(Cl)c1=O	PAX8 reporter 63
O=C1NC[C@@H](CCCCN2C[C@H](Cc3ccc(O)cc3)N(CC3CCCCC3)C(=O)C2=O)N(CCc2ccccc2)C1=O	none (no result: RAD54 inh)
C[C@@H]1CN([C@@H](C)CO)C(=O)c2cc(-c3ccccc3)cnc2O[C@H]1CN(C)Cc1ccccc1	none (no result: PAX8 reporter)
CO[C@H]1CN(C)C(=O)c2ccc(NC(=O)Nc3ccccc3F)cc2OC[C@@H](C)N(Cc2ccccc2C(=O)O)C[C@@H]1C	none (no result: PAX8 reporter)
Cc1ccc(S(=O)(=O)Nc2ccc3c(c2)C(=O)N([C@H](C)CO)C[C@@H](C)[C@@H](CN(C)S(=O)(=O)c2ccc(F)cc2)OCCCC[C@H](C)O3)cc1	none (no result: FN deposition inh)
COc1ccc(S(=O)(=O)N2CCCCN3[C@@H](CO)[C@@H](c4ccc(C5=CCCCC5)cc4)[C@@H]3C2)cc1	RAD52 anneal inh 50.4 (no result: FN deposition inh)
C[C@H]1CN([C@@H](C)CO)C(=O)c2cc(NS(=O)(=O)c3ccccc3)ccc2O[C@@H]1CN(C)S(=O)(=O)c1ccc(F)cc1	none (no result: RAD52 anneal inh, RAD54 inh, FN deposition inh)
COc1ccc(-c2ccc3c(c2)[C@@H]2[C@@H](CCN2C(=O)c2ccncc2)[C@@H](CO)N3C)cc1	none
CC(=O)Nc1ccc(NC(=O)c2ccc(NS(=O)(=O)c3cc(C(C)(C)C)cc(C)c3C)cc2)cc1	PAX8 reporter 68
c1ccc(-c2c[n+]3c(n2-c2ccccc2)CCC3)cc1	none
Cc1nc2c3ccccc3nc(NNC(=O)CCC(=O)NCCN3CCN(c4ccccc4F)CC3)n2n1	none (no result: RAD52 anneal inh, PAX8 reporter, FN deposition inh)
C[C@@H]1CN([C@@H](C)CO)C(=O)Cc2cc(NC(=O)c3ccncc3)ccc2O[C@@H]1CN(C)Cc1ccc(-c2ccccc2)cc1	PAX8 reporter 102 (no result: FN deposition inh)
COc1cc(C2c3cc4c(cc3C3OC(=O)C2C3CO)OCO4)cc(OC)c1OC (centres undefined)	PAX8 reporter 76
Cc1cccc(NC(c2ccc(O)cc2)c2ccc3ccc(C)nc3c2O)n1 (centres undefined)	none (no result: RAD52 anneal inh, PAX8 reporter)
Cc1cc(Cl)c(S(=O)(=O)NCc2ccncc2)cc1OCC(N)=O	none (no result: RAD52 anneal inh)
COc1ccc(-c2ccc(N3C(c4cc(OC)cc(OC)c4)=Cc4ccc(OC)cc4C3CC(C)=O)cc2)cc1 (centres undefined)	PAX8 reporter 63.3 (no result: RAD54 inh, FN deposition inh)
Cc1cc(C)c2ccc(=S)[nH]c2n1	none
CCCCC(=O)NC(c1ccccc1)c1ccc2cccnc2c1O (centres undefined)	PAX8 reporter 87.3
O=C(OCc1ccc(Br)cc1)c1cc([N+](=O)[O-])ccc1N1CCOCC1	none
NC(c1csc(NC(=O)c2cccc(OC(F)(F)F)c2)n1)c1ccccc1Cl (centres undefined)	none
C[C@@H]1CCCCO[C@H](CN(C)C(=O)NC2CCCCC2)[C@H](C)CN([C@H](C)CO)C(=O)c2cc(NC(=O)Nc3ccc(C(F)(F)F)cc3)ccc2O1	PAX8 reporter 73.4 (no result: FN deposition inh)
Clc1ccc2c(NCCNC3CCCCC3)ccnc2c1	none
Oc1c(C(Nc2cccc(C(F)(F)F)c2)c2cccnc2)ccc2cccnc12 (centres undefined)	none (no result: RAD52 anneal inh, RAD54 inh)
C[C@H]1CCCCO[C@H](CN(C)C(=O)Nc2ccc(C(F)(F)F)cc2)[C@@H](C)CN([C@@H](C)CO)C(=O)c2cc(NC(=O)c3ccncc3)ccc2O1	PAX8 reporter 93.5
Cc1c(C(=O)NC2CC(C)(C)NC(C)(C)C2)oc2c(Cl)cccc12	none
Cc1ccc(S(=O)(=O)Nc2ccc3c(c2)C(=O)N([C@@H](C)CO)C[C@H](C)[C@H](CN(C)Cc2ccc(C(F)(F)F)cc2)OCCCC[C@@H](C)O3)cc1	PAX8 reporter 102
OC[C@H]1CC[C@@H]2O[C@H](CCc3ccc(C#CCc4ccccc4)cc3)[C@@H](n3cc(-c4ccccc4)nn3)C[C@@H]2O1	PAX8 reporter 71 (no result: RAD54 inh, FN deposition inh)
CCCCc1ccc(NC(=S)NCC2CCCO2)cc1 (centres undefined)	none
COc1cc([C@@H]2c3cc4c(cc3[C@@H](O)[C@H]3COC(=O)[C@H]23)OCO4)cc(OC)c1O[Si](C)(C)C(C)(C)C	none
O=C(OCc1cccc(Cl)c1)c1cc([N+](=O)[O-])ccc1N1CCOCC1	PAX8 reporter 74
CC(C)N1CCc2c(sc(NC(=O)c3ccc(S(=O)(=O)N4CCc5ccccc54)cc3)c2C(N)=O)C1	none (no result: RAD52 anneal inh, PAX8 reporter, FN deposition inh)
C[C@@H]1CN([C@@H](C)CO)C(=O)Cc2cc(NC(=O)CCCCCC(=O)Nc3ccccc3N)ccc2O[C@@H]1CN(C)Cc1ccc(Cl)c(Cl)c1	PAX8 reporter 70 (no result: FN deposition inh)
C[C@H](CO)N1C[C@H](C)[C@H](CN(C)C(=O)NC2CCCCC2)OCCCC[C@H](C)Oc2ccc(NC(=O)Nc3ccc(F)cc3)cc2C1=O	PAX8 reporter 64.6
C[C@@H]1CN([C@H](C)CO)C(=O)Cc2cc(NC(=O)CCCN(C)C)ccc2O[C@@H]1CN(C)Cc1ccc(-c2ccccc2)cc1	RAD52 anneal inh 79
COc1ccc(N2C(=O)CC(Sc3nnc(-c4ccccc4)o3)C2=O)cc1 (centres undefined)	PAX8 reporter 107 (no result: RAD52 anneal inh)
C[C@H]1CN([C@@H](C)CO)C(=O)c2cc(-c3ccc(C#N)cc3)cnc2O[C@H]1CN(C)C(=O)Nc1ccc(F)cc1	none (no result: PAX8 reporter)
CN(C[C@@H]1N[C@@H](CO)[C@@H]1c1ccc(-c2cccc(F)c2)cc1)S(C)(=O)=O	none
Cc1ccc(C2=NN(C(=O)CCCC(=O)O)C(c3ccco3)C2)cc1 (centres undefined)	none (no result: RAD54 inh)
Cc1ccc(-c2nc(C3CCCN(S(=O)(=O)c4ccc(C(F)(F)F)cc4)C3)no2)cc1 (centres undefined)	none (no result: RAD52 anneal inh, PAX8 reporter, FN deposition inh)
COc1ccc(CN2CCOCC2)cc1OC	none (no result: RAD52 anneal inh, PAX8 reporter, FN deposition inh)
